Blank lines part the entries; values can stand above or below the compound they belong to. Active and inactive are the calls of the source. No cut-off for these calls is given here.
Experiments:
[1] = target: T1, Thymidylate synthase (Lactobacillus casei, UniProt P00469); test: The compound was evaluated for the inhibition of dTMP synthetase from Lactobacillus casei; design: species or system Lacticaseibacillus casei
T1 sequence (P00469 whole entry): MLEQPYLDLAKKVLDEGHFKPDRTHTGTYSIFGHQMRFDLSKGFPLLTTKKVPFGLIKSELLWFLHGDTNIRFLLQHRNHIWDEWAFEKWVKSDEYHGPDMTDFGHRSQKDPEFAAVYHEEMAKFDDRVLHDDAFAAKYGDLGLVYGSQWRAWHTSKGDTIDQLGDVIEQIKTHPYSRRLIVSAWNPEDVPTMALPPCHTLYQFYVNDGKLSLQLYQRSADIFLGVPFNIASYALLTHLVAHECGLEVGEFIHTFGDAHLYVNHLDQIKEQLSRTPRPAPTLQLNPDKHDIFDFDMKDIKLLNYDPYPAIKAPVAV
In short: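 dTMP synthetase came from a methotrexate-resistant strain of Lactobacillus casei and was purified. Activity was measured by a reported procedure in standard assay buffer. For time-dependent inactivation, enzyme was preincubated with nucleotide, with or without 0.1 mM CH₂-H₄folate, for up to 2 h. Aliquots were then diluted 10-fold into buffer containing 0.84 mM dUMP and 0.1 mM CH₂-H₄folate, and initial velocity was recorded.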

[2] = Effective concentration to inhibit the growth of Wild-type S49 cells; assay type: functional, cell-based; settings: Mus musculus
In short: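 Growth-inhibition assay run by a previously reported procedure on wild-type S49 cells, with a thymidine kinase-deficient S49/TK⁻ line tested alongside. The 5-alkynyl-2'-deoxyuridine nucleosides were tested up to 0.1 mM. EC₅₀ is the concentration giving half-maximal growth inhibition.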

[3] = organism: Mus musculus; test: Effect on mutant line lacking dThd kinase (S49/TK at 0.1 mM; No effect; assay type: functional
[4] = Compound was tested for cytotoxicity towards (Wild-type and TK-) S49 cells at 0.1 mM; Not cytotoxic; assay type: cell-based; settings: mouse, s49, 100 µM
[5] = Compound was tested for cytotoxicity against Wild-type S49 cells; assay type: functional, cell-based; settings: Mus musculus

Ki [1]: 1.9 µM
Structure (SMILES): O=c1[nH]c(=O)n([C@H]2C[C@H](O)[C@@H](COP(=O)(O)O)O2)cc1C#CCCO

Structure (SMILES): C#Cc1cn([C@H]2C[C@H](O)[C@@H](CO)O2)c(=O)[nH]c1=O
EC50 [2]: 0.12 µM | Effect [3]: inactive

Structure (SMILES): CCCCC#Cc1cn([C@H]2C[C@H](O)[C@@H](CO)O2)c(=O)[nH]c1=O
Cytotoxicity [4]: Non-toxic

Structure (SMILES): O=c1[nH]c(=O)n([C@H]2C[C@H](O)[C@@H](CO)O2)cc1C#Cc1ccccc1
Cytotoxicity [4]: Non-toxic

Ki [1]: 0.2 µM
Structure (SMILES): O=c1[nH]c(=O)n([C@H]2C[C@H](O)[C@@H](COP(=O)(O)O)O2)cc1Cl

Structure (SMILES): O=c1[nH]c(=O)n([C@H]2C[C@H](O)[C@@H](CO)O2)cc1C#CCO
Cytotoxicity [4]: Non-toxic

Structure (SMILES): O=c1[nH]c(=O)n([C@H]2C[C@H](O)[C@@H](COP(=O)(O)O)O2)cc1C#CCO
Ki [1]: 3 µM

Ki [1]: 2.6 µM
Structure (SMILES): CCCCC#Cc1cn([C@H]2C[C@H](O)[C@@H](COP(=O)(O)O)O2)c(=O)[nH]c1=O

Structure (SMILES): C#Cc1cn([C@H]2C[C@H](O)[C@@H](COP(=O)(O)O)O2)c(=O)[nH]c1=O
Ki [1]: 0.1 µM

Effect [3]: inactive
Structure (SMILES): O=c1[nH]c(=O)n([C@H]2C[C@H](O)[C@@H](CO)O2)cc1C#CCCO
EC50 [5]: 70 µM

Ki [1]: 2 µM
Structure (SMILES): O=c1[nH]c(=O)n([C@H]2C[C@H](O)[C@@H](COP(=O)(O)O)O2)cc1C#Cc1ccccc1

Source: ChEMBL document CHEMBL1121751, “Inhibition of thymidylate synthetase by 5-alkynyl-2'-deoxyuridylates” (J Med Chem, 1981)
